Assay [1] deals with HeLa. In words: In vitro cytotoxicity against HeLa S3 cell lines. As to conditions: Homo sapiens. Format: functional, cell-based.
The test system of assay [2] is P388. Nature of the assay: In vivo antileukemic activity against P388 leukemia at dose 100 mp/kg administered intraperitoneally. Format: functional, Mus musculus. Summed up: (§1)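 BDF1 mice implanted ip with 10^6 P388 cells. Compound given ip as aqueous solution containing 3 equiv of L-lactic acid on days 1-5. Activity expressed as T/C (%); T/C ≥ 125% taken as statistically significant antileukemic activity.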

The subject of assay [3] is P388. Nature of the assay: In vivo antileukemic activity against P388 leukemia at dose 12.5 mp/kg administered intraperitoneally. It counts as functional, Mus musculus.
In assay [4] the test system is P388. In words: In vivo antileukemic activity against P388 leukemia at dose 25 mp/kg administered intraperitoneally (30 days survivors, 3/6).
The test system of assay [5] is P388. Nature of the assay: In vivo antileukemic activity against P388 leukemia at dose 50 mp/kg administered intraperitoneally. Format: functional, Mus musculus. The essentials:
as §1

The subject of assay [6] is P388. In words: In vivo antileukemic activity against P388 leukemia at dose 8 mp/kg administered intraperitoneally. It counts as functional, Mus musculus. The essentials: as §1
Assay [7] concerns P388. In words: In vivo antileukemic activity against P388 leukemia at dose 25 mp/kg administered intraperitoneally. Format: functional, Mus musculus. Summed up: as §1
In assay [8] the test system is P388. Nature of the assay: In vivo antileukemic activity against P388 leukemia at dose 25 mp/kg administered intraperitoneally (30 days survivors, 2/6).
Assay [9] relates to P388. In words: In vivo antileukemic activity against P388 leukemia at dose 12.5 mp/kg administered intraperitoneally (30 days survivors, 3/6). Format: functional, Mus musculus.
In assay [10] the test system is P388. Nature of the assay: In vivo antileukemic activity against P388 leukemia at dose 40 mp/kg administered intraperitoneally. Format: functional, Mus musculus. The essentials:
as §1

Molecules are shown by their SMILES. Converted amounts (≈) assume the structure as drawn.

One may read the IC50 as the concentration that inhibits the measured activity by half. The term T/C denotes the result in the treated group divided by that in the control group, in per cent.

Turning to `Cc1ccc2c(c1)c(=O)c1c(NCCN(C)C)ccc3nnn2c31`, 0.17 µg/mL (≈ 0.529 µM) corresponded to half-maximal inhibition in assay [1] (IC50). This compound also yielded a T/C in assay [2] of 130%. For `CCN(CC)CCNc1ccc2nnn3c4ccc(Cl)cc4c(=O)c1c23`, the IC50 in assay [1] was found to be 0.13 µg/mL (≈ 0.351 µM). The T/C in [3] was determined as 111%. Compound `CN(C)CCCNc1ccc2nnn3c4ccc(O)cc4c(=O)c1c23` yielded an IC50 in assay [1] of 0.08 µg/mL (≈ 0.237 µM). This compound had a T/C in assay [4] of 320%.

Take `CN(C)CCNc1ccc2nnn3c4ccccc4c(=O)c1c23`: the IC50 in assay [1] turned out to be 0.21 µg/mL (≈ 0.683 µM). The compound also had a T/C in assay [2] of 180%. Turning to `COc1ccc2c(c1)c(=O)c1c(NCCCN(C)C)ccc3nnn2c31`, it took 0.17 µg/mL (≈ 0.484 µM) to reach half-maximal inhibition in [1] (IC50). Regarding `O=c1c2ccccc2n2nnc3ccc(NCCNCCO)c1c32`, the concentration for half-maximal inhibition (IC50) in assay [1] came to 0.29 µg/mL (≈ 0.897 µM). In addition, in assay [5], the T/C is 133%.

`CCN(CC)CCNc1ccc2nnn3c4ccc(O)cc4c(=O)c1c23` gave a 50% inhibitory concentration (IC50) in [1] of 0.05 µg/mL (≈ 0.142 µM). The compound further had a T/C in [6] of 190%. Turning to `O=c1c2cc([N+](=O)[O-])ccc2n2nnc3ccc(NCCNCCO)c1c32`, the half-inhibitory concentration (IC50) in [1] amounted to 0.12 µg/mL (≈ 0.326 µM). The same compound gave a T/C in assay [7] of 133%. `CN(C)CCNc1ccc2nnn3c4ccc(O)cc4c(=O)c1c23` had a half-inhibitory concentration (IC50) in [1] of 0.1 µg/mL (≈ 0.309 µM). The compound also registered a T/C in assay [8] of 260%. Take `CN(C)CCCNc1ccc2nnn3c4ccc(Cl)cc4c(=O)c1c23`: in assay [1], the half-maximal inhibitory concentration (IC50) came out at 0.13 µg/mL (≈ 0.365 µM). The T/C in assay [5] is 111%. For the compound `CN(C)CCNc1ccc2nnn3c4ccc([N+](=O)[O-])cc4c(=O)c1c23`, it took 0.11 µg/mL (≈ 0.312 µM) to reach half-maximal inhibition in [1] (IC50). Moreover, in assay [7], the T/C is 130%. With `CN(C)CCCNc1ccc2nnn3c4ccccc4c(=O)c1c23`, the half-maximal inhibitory concentration (IC50) in assay [1] was found to be 0.28 µg/mL (≈ 0.871 µM). In addition, the T/C in assay [2] is on record as 133%. For `COc1ccc2c(c1)c(=O)c1c(NCCNCCO)ccc3nnn2c31`, the IC50 in assay [1] stood at 0.09 µg/mL (≈ 0.255 µM). Moreover, in [3], the T/C amounted to 120%. The compound `Cc1ccc2c(c1)c(=O)c1c(NCCNCCO)ccc3nnn2c31` returned a concentration for half-maximal inhibition (IC50) in [1] of 0.24 µg/mL (≈ 0.711 µM).

`CN(C)CCCNc1ccc2nnn3c4ccc([N+](=O)[O-])cc4c(=O)c1c23`: 0.12 µg/mL (≈ 0.328 µM) corresponded to half-maximal inhibition in [1] (IC50). Further, the T/C in assay [7] is 110%.

Turning to `Cc1ccc2c(c1)c(=O)c1c(NCCCN(C)C)ccc3nnn2c31`, half-maximal inhibition in [1] (IC50) was put at 0.15 µg/mL (≈ 0.447 µM). As to `CN(C)CCNc1ccc2nnn3c4ccc(Cl)cc4c(=O)c1c23`, in assay [1], the IC50 came to 0.1 µg/mL (≈ 0.293 µM). Besides, the T/C in assay [7] amounted to 110%. As for `CCN(CC)CCNc1ccc2nnn3c4ccc(OC)cc4c(=O)c1c23`, in assay [1], the 50% inhibitory concentration (IC50) was 0.16 µg/mL (≈ 0.438 µM). The compound also had a T/C in assay [3] of 120%. `O=c1c2cc(Cl)ccc2n2nnc3ccc(NCCNCCO)c1c32` registered an IC50 in assay [1] of 0.16 µg/mL (≈ 0.447 µM). In addition, the T/C in [7] worked out at 133%. In assay [1], `O=C1c2ccccc2C(=O)c2c(NCCNCCO)ccc(NCCNCCO)c21` [AMETANTRONE] showed an IC50 of 0.17 µg/mL (≈ 0.412 µM). For the same compound, the T/C in assay [9] is 300%. In [1], `COc1ccc2c(c1)c(=O)c1c(NCCN(C)C)ccc3nnn2c31` returned an IC50 of 0.1 µg/mL (≈ 0.296 µM). In addition, the T/C in assay [7] came to 110%. On to `CCN(CC)CCNc1ccc2nnn3c4ccccc4c(=O)c1c23`, for which half-maximal inhibition in assay [1] (IC50) required 0.42 µg/mL (≈ 1.25 µM). In assay [2], this compound showed a T/C of 160%. `O=c1c2cc(O)ccc2n2nnc3ccc(NCCNCCO)c1c32` displayed an IC50 in assay [1] of 0.12 µg/mL (≈ 0.354 µM). The T/C in assay [3] is recorded as 210%. In assay [1], `CCN(CC)CCNc1ccc2nnn3c4ccc(C)cc4c(=O)c1c23` displayed an IC50 of 0.21 µg/mL (≈ 0.601 µM). The compound further came in with a T/C in assay [10] of 133%.

`CCN(CC)CCNc1ccc2nnn3c4ccc([N+](=O)[O-])cc4c(=O)c1c23` had a concentration for half-maximal inhibition (IC50) in [1] of 0.12 µg/mL (≈ 0.315 µM). Moreover, in [3], the T/C came out at 122%.

The values above are taken from ChEMBL document CHEMBL1124989, “8-Substituted 5-[(aminoalkyl)amino]-6H-v-triazolo[4,5,1-de]acridin-6-ones as potential antineoplastic agents. Synthesis and biological activity” (J Med Chem, 1990).
